In ChEMBL document CHEMBL1158358, “Synthesis, antimicrobial and cytotoxic activities of some 5-arylidene-4-thioxo-thiazolidine-2-ones” (Eur J Med Chem, 2009):
≈ marks a conversion by molar mass, not a printed value.

What was measured:
Candida albicans [1] = assay: Antimicrobial activity against Candida albicans UFPEDA 1007 at 25 ug/disk after 48 hrs by disk diffusion method; assay type: functional; settings: UFPEDA 1007, 48 h, read-out: IZ
Outline: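 Preliminary screen: 6 mm paper disks bearing the agent placed on agar plates inoculated with a standardized microbial suspension. Negative control was DMSO-only disks. Inhibition zones are means of n = 3; no zone or a mean zone below 7 mm was scored as no sensitivity.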

Candida albicans [2] = assay: Antimicrobial activity against Candida albicans UFPEDA 1007 after 48 hrs by twofold serial dilution technique; assay type: functional; settings: UFPEDA 1007, 48 h
Outline: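 MIC was determined by twofold serial dilution. Bacteria were tested in plates at 10⁵ CFU/plate and read after 20 h. C. albicans was tested in tubes at 10³ CFU/tube and read after 48 h. All incubations were at 35 °C. Medium plus DMSO served as the negative control.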

NCI-H292 = assay: Cytotoxicity against human NCI-H292 cells after 72 hrs by MTT assay; assay type: functional, cell-based; settings: NCI-H292, 72 h
Outline: (§1)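 MTT antiproliferative assay. Cells were diluted to 10⁵ cells/mL in 96-well plates and preincubated for 24 h at 37 °C in humid 5% CO₂. Compounds or vincristine (reference) were then added. Formazan was dissolved and OD read at 540 nm, compared with medium-only control cells. Run in triplicate.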

HEp-2 = assay: Cytotoxicity against human Hep2 cells after 72 hrs by MTT assay; assay type: functional, cell-based; settings: HEp-2, 72 h; outline: as §1

Q: What does the source list for `CC(=O)N1CCN(c2ccc(OCC3COC(Cn4ccnc4)(c4ccc(Cl)cc4Cl)O3)cc2)CC1` (centres undefined) [KETOCONAZOLE]?
A: zone of inhibition at 25 µg/disc (Candida albicans [1]): 28 mm; MIC (Candida albicans [2]): ≤ 1 µg/mL

Q: Which IC50 (NCI-H292) does the source give for `CC[C@]1(O)C[C@H]2CN(CCc3c([nH]c4ccccc34)[C@@](C(=O)OC)(c3cc4c(cc3OC)N(C=O)[C@H]3[C@@](O)(C(=O)OC)[C@H](OC(C)=O)[C@]5(CC)C=CCN6CC[C@]43[C@@H]65)C2)C1` [VINCRISTINE] here?
A: 0.04 µg/mL (≈ 0.0485 µM)

Q: What about the IC50 (HEp-2) of the same compound?
A: 0.003 µg/mL (≈ 0.00364 µM)
